# Sampled rows, rich in hits. Any-hit rate of the full collection: about 2.9%.
# SIRT5 block: inhibitors of human sirtuin-5 desuccinylase. Purified SirT5, succinyl-peptide AMC, trypsin-coupled fluorescence. Q9NXA8. inhibition, % at 15 µM. hit rate 1.1% among 330,000. AID 652115; in the data active = inhibition above about 15%
# DENV2 CPE rescue: inhibitors of DENV2 cytopathic effect; DENV2-infected cells, cytopathic effect rescue, plate reader; CPE inhibition, % at 9.99 µM; hit rate 1.7% among 350,000; AID 651640; in the data active = CPE inhibition above about 20%, passing the limit was not always enough; tested in BHK-21 cells;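 note: 0% = median of neutral control wells and 100% = median of positive control wells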
# E-sel inducer: induces E-selectin expression in human endothelial cells. hit rate 0.37% among 260,000. P16581. HUVEC E-selectin immunofluorescence imaging; normalized: neutral wells 0, TNF-alpha wells 100. activation, % at 7.58 µM;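 active = mean E-selectin-positive cell signal at least 10% of the positive control, reached in at least 60% of replicates, without over 20% cell loss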
# Target sequence (P16581 whole entry, looked up): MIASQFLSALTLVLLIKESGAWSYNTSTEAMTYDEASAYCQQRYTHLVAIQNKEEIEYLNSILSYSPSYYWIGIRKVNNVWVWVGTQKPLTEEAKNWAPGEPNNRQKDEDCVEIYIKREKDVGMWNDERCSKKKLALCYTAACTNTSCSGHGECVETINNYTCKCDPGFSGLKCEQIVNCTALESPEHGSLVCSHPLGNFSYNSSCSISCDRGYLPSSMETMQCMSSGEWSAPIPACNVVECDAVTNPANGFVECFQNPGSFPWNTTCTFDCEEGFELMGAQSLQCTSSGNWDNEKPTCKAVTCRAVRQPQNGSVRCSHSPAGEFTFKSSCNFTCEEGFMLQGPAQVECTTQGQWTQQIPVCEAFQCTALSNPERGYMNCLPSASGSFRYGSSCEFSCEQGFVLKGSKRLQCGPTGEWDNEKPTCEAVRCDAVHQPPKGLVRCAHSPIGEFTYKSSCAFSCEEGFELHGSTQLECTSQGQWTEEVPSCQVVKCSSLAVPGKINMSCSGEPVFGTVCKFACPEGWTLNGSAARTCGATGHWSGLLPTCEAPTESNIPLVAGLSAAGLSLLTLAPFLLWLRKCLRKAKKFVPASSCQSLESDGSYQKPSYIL
#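 material = human umbilical vein endothelial cells (HUVEC), E-selectin induction | quantity = 3,000 cells/well | medium = EGM-2 growth medium on 0.1% gelatin-coated wells | technique = immunofluorescence imaging | read-out basis = % PE-positive cells | control set = TNF-alpha positive control, DMSO neutral control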
# * hit, by the source's call; u = inconclusive; x = not tested or not shown.
SMILES,SIRT5 block,DENV2 CPE rescue,E-sel inducer
O=C(Nc1cc(F)ccc1F)N1CC(=O)N2[C@H](CO)[C@H](c3ccc(C#CC4CCCCC4)cc3)[C@H]2C1,8,12,0
OCCCc1cn(CC2CCCCC2)nn1,-3,48*,0
CO[C@@H]1CN(C)C(=O)c2cc(NC(=O)C3CCC3)ccc2OC[C@@H](C)N(C)C[C@H]1C,-8,2,0
O=C(NCc1n[nH]c(=O)c2ccccc12)C1CC(=O)N(c2ccccc2)C1 (centres undefined),-1,4,1
CC(C)CCN1CCN(Cc2cnc(-c3ccccc3)s2)CC1CCO (centres undefined),-6,x,4
C[C@@H]1CCCCO[C@H](CN(C)Cc2ccc(Cl)c(Cl)c2)[C@H](C)CN([C@@H](C)CO)C(=O)c2cc(NS(=O)(=O)c3ccccc3)ccc2O1,16*,32*,0
CN1C(=O)[C@@](O)(c2cn(C)c3ccccc23)c2cc(F)ccc21,-4,5,7
CCC(=O)Nc1ccc2c(c1)OC[C@@H](C)N(Cc1cc(-c3ccccc3)on1)C[C@@H](C)[C@H](OC)CN(C)C2=O,x,-12,0
CC(=O)N1CC2(C1)[C@H](c1ccccc1)[C@@H](CO)N2Cc1ccccc1,0,24*,0
O=C(NC[C@H]1N[C@H](CO)[C@@H]1c1ccc(-c2ccccc2)cc1)c1cccc(F)c1,x,x,0
COc1ccc2c3c([nH]c2c1)[C@H](CO)N(C(=O)c1ccccc1)CC31CN(S(=O)(=O)c2cccs2)C1,x,82*,0
C[C@@H](NC(=O)[C@@H]1N[C@@H]2c3ccc(-c4cncnc4)c(=O)n3C[C@@H]2[C@H]1CO)c1ccccc1,-10,10,0
O=C(CNC(=O)Cc1ccccc1)NCC(=O)N1CCCCC1,-3,-3,-1
CCOC(=O)/C=C1\CC(C(=O)OCC)Oc2c(OC)cccc21 (centres undefined),1,-9,1
C[C@@H]1CN([C@@H](C)CO)C(=O)Cc2cc(NS(=O)(=O)c3ccc(F)cc3)ccc2O[C@H]1CN(C)Cc1ccc(Cl)c(Cl)c1,x,x,0
C/C=C(\C)C(=O)Nc1cccc(C2=NOC3(C2)C[C@@H](C(N)=O)N(C(=O)/C(C)=C/C)C3)c1 (some centres undefined),x,30*,0
CCN(CC)CCNc1ccc(CO)c2oc3cc(Cl)ccc3c(=O)c12,-1,64*,x
CCOC(=O)C1=C[C@@H](C(C)C)N(S(=O)(=O)c2ccc([N+](=O)[O-])cc2)[C@H]1c1ccccc1,0,u,-1
C/C=C/c1cnc2c(c1)C(=O)N([C@@H](C)CO)C[C@@H](C)[C@@H](CN(C)C(=O)NC1CCCCC1)O2,28*,-6,3
C[C@@H]1CN([C@@H](C)CO)C(=O)c2cc(NC(=O)NC3CCCCC3)ccc2O[C@@H](C)CCCCO[C@H]1CN(C)Cc1ccc2c(c1)OCO2,-2,45*,0
CN(C)C(=O)[C@@H]1[C@@H](CO)[C@@H]2Cn3c(ccc(-c4ccccc4)c3=O)[C@H]1N2CCc1ccccc1,29*,3,0
O=C(NCc1ccccc1)C(c1ccc(C(F)(F)F)cc1)n1c(=O)c(-c2cc3ccccc3[nH]2)nc2ccccc21 (centres undefined),1,38*,1
CC(c1ccc2c(c1)OCO2)n1c(=S)[nH]c2ccccc2c1=O (centres undefined),-3,1,5
Cc1ccc(C2Nc3ccccc3NC3=C2C(=O)OC(C)C3)cc1 (centres undefined),-2,-9,x
O=[N+]([O-])c1ccc(C(O)CC(O)CSc2nc(-c3ccccc3)c(-c3ccccc3)o2)cc1 (centres undefined),-1,9,x
SMILES,SIRT5 block,DENV2 CPE rescue,E-sel inducer
Cc1ccc(NC(=O)Cc2cn(C)c3ccccc23)cc1F,-4,3,x
Cc1ccc(S(=O)(=O)N(C)C[C@H]2Oc3c(NC(=O)Nc4c(C)noc4C)cccc3C(=O)N([C@H](C)CO)C[C@H]2C)cc1,-2,1,0
CC(=O)Nc1ccc(-c2csc(N/N=C\c3ccncc3)n2)cc1,1,-3,1
COc1ccc2nc(/C(C#N)=C\c3ccc(C(=O)O)cc3)[nH]c2c1,3,2,x
C=CC[C@@H](CC(=O)NCCO)C(=O)N[C@@H](C)COC(=O)[C@H](CC=C)CC(=O)OC(C)(C)C,-1,46*,x
Cc1cc(OCC(=O)NC(Cc2ccc(Cl)cc2)C(=O)O)c2c(C)c(C)c(=O)oc2c1 (centres undefined),x,92*,x
COc1ccccc1NC(=O)N1CCCCN2[C@H](CO)[C@@H](c3ccc(C#Cc4ccccc4)cc3)[C@H]2C1,-2,16,-1
Cc1ccc(S(=O)(=O)Nc2ccc3c(c2)CC(=O)N([C@H](C)CO)C[C@H](C)[C@H](CN(C)Cc2ccc(C(F)(F)F)cc2)O3)cc1,x,x,0
NC(=O)COC(=O)C12CC3CC(CC(O)(C3)C1)C2,-9,2,-1
C[C@@H]1CN([C@H](C)CO)C(=O)c2cccc(NC(=O)C3CC3)c2O[C@@H]1CN(C)Cc1ccccc1,-4,16,72*
